Assay results published in ChEMBL document CHEMBL3352168, “Potent, orally available, selective COX-2 inhibitors based on 2-imidazoline core” (Eur J Med Chem, 2014).
Each block holds one compound with its values, some of them ahead of it.

Tests used:
[1] = molecular target: T1, Prostaglandin G/H synthase 1 (Ovis aries) (UniProt P05979); assay: Inhibition of ovine COX1 using fluorometric substrate at 100 uM by fluorescent inhibitor screening assay
T1 sequence (whole entry): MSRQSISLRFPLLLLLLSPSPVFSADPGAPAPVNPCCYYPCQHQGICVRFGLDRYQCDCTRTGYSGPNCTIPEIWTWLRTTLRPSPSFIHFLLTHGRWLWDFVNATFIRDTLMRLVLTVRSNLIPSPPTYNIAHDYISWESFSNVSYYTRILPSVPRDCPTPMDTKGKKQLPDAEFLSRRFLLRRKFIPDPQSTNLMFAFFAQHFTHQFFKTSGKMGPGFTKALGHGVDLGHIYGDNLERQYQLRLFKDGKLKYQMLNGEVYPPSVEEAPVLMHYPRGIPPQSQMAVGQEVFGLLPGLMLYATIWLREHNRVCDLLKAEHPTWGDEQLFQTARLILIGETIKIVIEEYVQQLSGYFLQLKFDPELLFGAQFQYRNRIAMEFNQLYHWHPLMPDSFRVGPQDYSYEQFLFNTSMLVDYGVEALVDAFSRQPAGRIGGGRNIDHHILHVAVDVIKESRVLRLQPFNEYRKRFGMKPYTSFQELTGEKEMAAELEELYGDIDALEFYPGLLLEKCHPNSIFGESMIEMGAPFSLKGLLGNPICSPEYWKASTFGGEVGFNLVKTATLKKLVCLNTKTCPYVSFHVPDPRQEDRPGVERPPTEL

[2] = molecular target: T2, Prostaglandin G/H synthase 2 (Homo sapiens, UniProt P35354); assay: Inhibition of human recombinant COX2 using fluorometric substrate by fluorescent inhibitor screening assay
T2 sequence (P35354 whole entry): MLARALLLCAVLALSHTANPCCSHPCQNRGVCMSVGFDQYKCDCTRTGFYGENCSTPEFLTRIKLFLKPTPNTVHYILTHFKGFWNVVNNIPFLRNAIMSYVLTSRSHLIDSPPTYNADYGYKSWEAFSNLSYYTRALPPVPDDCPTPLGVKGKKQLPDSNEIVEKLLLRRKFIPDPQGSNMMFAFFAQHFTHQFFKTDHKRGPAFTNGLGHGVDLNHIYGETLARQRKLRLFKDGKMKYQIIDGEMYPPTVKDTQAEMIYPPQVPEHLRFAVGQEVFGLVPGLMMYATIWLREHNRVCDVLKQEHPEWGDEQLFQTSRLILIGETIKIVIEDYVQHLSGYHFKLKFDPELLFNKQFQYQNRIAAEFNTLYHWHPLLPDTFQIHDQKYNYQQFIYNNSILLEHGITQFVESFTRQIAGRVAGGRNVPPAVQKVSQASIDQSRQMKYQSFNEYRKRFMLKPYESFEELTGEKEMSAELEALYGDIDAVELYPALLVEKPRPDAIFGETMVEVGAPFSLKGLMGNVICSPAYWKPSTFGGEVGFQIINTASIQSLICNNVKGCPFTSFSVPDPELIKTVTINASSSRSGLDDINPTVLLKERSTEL
Method in brief: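 Human recombinant COX-2 in 100 mM Tris-HCl pH 8.0 with heme and ADHP fluorometric substrate; inhibitor added at final […] (units as printed) from DMSO stocks; reaction started with arachidonic acid, 2 min at room temperature. Resorufin fluorescence read at ex 535/em 590 nm; % inhibition vs no-inhibitor activity; IC50 from concentration–inhibition curve, triplicate determinations.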

[3] = Tmax in C57Bl mouse plasma at 10 mg/kg, po; type: ADME, organism-based; parameters: dose 10 mg/kg, route oral
Method in brief: (§1)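 Male C57Bl mice, about 2 months old, 18.1–23.6 g, fasted overnight, dosed by oral gavage; 4 animals per group plus non-dosed control group; killed by cervical dislocation for blood and whole brain. Plasma precipitated with internal standard; brain homogenized in 67% methanol, centrifuged, spiked with internal standard; quantified by HPLC-MS against blank-brain calibration.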

[4] = Tmax in C57Bl mouse brain at 10 mg/kg, po; type: ADME, organism-based; parameters: dose 10 mg/kg, route oral; method in brief: as §1
[5] = Cmax in C57Bl mouse plasma at 10 mg/kg, po; type: ADME, organism-based; parameters: dose 10 mg/kg, route oral; method in brief: as §1
[6] = Cmax in C57Bl mouse brain at 10 mg/kg, po; type: ADME, organism-based; parameters: dose 10 mg/kg, route oral; method in brief: as §1
[7] = AUC (0 to 240 mins) in C57Bl mouse plasma at 10 mg/kg, po; type: ADME, organism-based; parameters: time < 4 hr, dose 10 mg/kg, route oral; method in brief: as §1
[8] = AUC (0 to 240 mins) in C57Bl mouse brain at 10 mg/kg, po; type: ADME, organism-based; parameters: time < 4 hr, dose 10 mg/kg, route oral; method in brief: as §1
[9] = AUC (0 to infinity) in C57Bl mouse plasma at 10 mg/kg, po; type: ADME, organism-based; parameters: time infinity, dose 10 mg/kg, route oral; method in brief: as §1
[10] = AUC (0 to infinity) in C57Bl mouse brain at 10 mg/kg, po; type: ADME, organism-based; parameters: time infinity, dose 10 mg/kg, route oral; method in brief: as §1
[11] = Half life in C57Bl mouse plasma at 10 mg/kg, po; type: ADME, organism-based; parameters: dose 10 mg/kg, route oral; method in brief: as §1
[12] = Half life in C57Bl mouse brain at 10 mg/kg, po; type: ADME, organism-based; parameters: dose 10 mg/kg, route oral; method in brief: as §1
Plasma [13] = assay: Volume of distribution at steady state in C57Bl mouse plasma at 10 mg/kg, po; type: ADME, organism-based; parameters: dose 10 mg/kg, route oral; settings: in vivo; method in brief: as §1
[14] = Clearance in C57Bl mouse plasma at 10 mg/kg, po; type: ADME, organism-based; parameters: dose 10 mg/kg, route oral; method in brief: as §1
Plasma [15] = assay: Tmax in C57Bl mouse plasma assessed as aromatization metabolite at 10 mg/kg, po; type: ADME, organism-based; parameters: dose 10 mg/kg, route oral; settings: in vivo
Brain [16] = assay: Tmax in C57Bl mouse brain assessed as aromatization metabolite at 10 mg/kg, po; type: ADME, organism-based; parameters: dose 10 mg/kg, route oral; settings: in vivo
Plasma [17] = assay: Cmax in C57Bl mouse plasma assessed as aromatization metabolite at 10 mg/kg, po; type: ADME, organism-based; parameters: dose 10 mg/kg, route oral; settings: in vivo
Brain [18] = assay: Cmax in C57Bl mouse brain assessed as aromatization metabolite at 10 mg/kg, po; type: ADME, organism-based; parameters: dose 10 mg/kg, route oral; settings: in vivo
Plasma [19] = assay: AUC (0 to 240 mins) in C57Bl mouse plasma assessed as aromatization metabolite at 10 mg/kg, po; type: ADME, organism-based; parameters: time < 4 hr, dose 10 mg/kg, route oral; settings: in vivo, 4 h
Brain [20] = assay: AUC (0 to 240 mins) in C57Bl mouse brain assessed as aromatization metabolite at 10 mg/kg, po; type: ADME, organism-based; parameters: time < 4 hr, dose 10 mg/kg, route oral; settings: in vivo, 4 h
Plasma [21] = assay: AUC (0 to infinity) in C57Bl mouse plasma assessed as aromatization metabolite at 10 mg/kg, po; type: ADME, organism-based; parameters: dose 10 mg/kg, route oral, time infinity; settings: in vivo
Brain [22] = assay: AUC (0 to infinity) in C57Bl mouse brain assessed as aromatization metabolite at 10 mg/kg, po; type: ADME, organism-based; parameters: time infinity, dose 10 mg/kg, route oral; settings: in vivo
Plasma [23] = assay: Half life in C57Bl mouse plasma assessed as aromatization metabolite at 10 mg/kg, po; type: ADME, organism-based; parameters: dose 10 mg/kg, route oral; settings: in vivo
Brain [24] = assay: Half life in C57Bl mouse brain assessed as aromatization metabolite at 10 mg/kg, po; type: ADME, organism-based; parameters: dose 10 mg/kg, route oral; settings: in vivo
Brain [25] = assay: Drug metabolism in C57Bl mouse brain at 10 mg/kg, po; type: ADME, organism-based; parameters: dose 10 mg/kg, route oral; settings: in vivo
Plasma [26] = assay: Drug metabolism in C57Bl mouse plasma at 10 mg/kg, po; type: ADME, organism-based; parameters: dose 10 mg/kg, route oral; settings: in vivo
Mus musculus = assay: Antiinflammatory activity in mouse assessed as reduction in carrageenan-induced inflamed paw volume at 3.7 mg/kg, ip relative to untreated control; type: functional; settings: route intraperitoneal

SMILES: Cc1cccc(C2=NCCN2c2ccc(S(C)(=O)=O)cc2)c1
inhibition [1]: 6% | IC50 [2]: > 10 µM

SMILES: NS(=O)(=O)c1ccc(N2CCN=C2c2cccc(Br)c2)cc1
inhibition [1]: 12.9% | IC50 [2]: 2.9 µM

SMILES: CC1CN(c2ccc(S(N)(=O)=O)cc2)C(c2cccc(Br)c2)=N1 (racemic)
inhibition [1]: 20.2% | IC50 [2]: > 10 µM

SMILES: COc1cc(C2=NCCN2c2ccc(S(C)(=O)=O)cc2)ccc1F
inhibition [1]: -4.3% | IC50 [2]: > 10 µM

SMILES: CS(=O)(=O)c1ccc(N2CCN=C2c2ccc(Cl)c(Cl)c2)cc1
inhibition [1]: 1.9% | IC50 [2]: 2.1 µM

SMILES: CC1CN(c2ccc(S(C)(=O)=O)cc2)C(c2ccc(Cl)cc2)=N1 (racemic)
inhibition [1]: -5.2% | IC50 [2]: > 10 µM

SMILES: CC1CN(c2ccc(S(C)(=O)=O)cc2)C(c2cccc(Br)c2)=N1 (racemic)
inhibition [1]: 11.1% | IC50 [2]: > 10 µM

SMILES: CS(=O)(=O)c1ccc(N2CCN=C2c2cccc(Br)c2)cc1
inhibition [1]: 12.6% | IC50 [2]: 6.8 µM

SMILES: CS(=O)(=O)c1ccc(N2CCN=C2c2ccc(Cl)c(C(F)(F)F)c2)cc1
inhibition [1]: 4.7% | IC50 [2]: 3.6 µM

Continued, in another order:

inhibition [1]: 3% | IC50 [2]: 6.2 µM
SMILES: COc1ccc(C2=NCCN2c2ccc(S(N)(=O)=O)cc2)cc1Cl

inhibition [1]: -1.6% | IC50 [2]: > 10 µM
SMILES: COc1ccc(C2=NCCN2c2ccc(S(C)(=O)=O)cc2)cc1F

inhibition [1]: 8.7% | IC50 [2]: 0.3 µM | Tmax [3]: 5 min | Tmax [4]: 0.5 h | Cmax [5]: 6140 ng/mL | Cmax [6]: 267 ng/mL | AUC(0-t) at 4 h [7]: 11700 ng·h/mL | AUC(0-t) at 4 h [8]: 491 ng·h/mL | AUC(0-inf) [9]: 12700 ng·h/mL | AUC(0-inf) [10]: 525 ng·h/mL | half-life [11]: 1.08 h | half-life [12]: 0.967 h | Vdss (Plasma [13]): 1.22 L/kg | CL/F [14]: 13 mL/min/kg | Tmax (Plasma [15]): 2 h | Tmax (Brain [16]): 2 h | Cmax (Plasma [17]): 735 ng/mL | Cmax (Brain [18]): 33 ng/mL | AUC (Plasma [19]): 145573 ng·min/mL | AUC (Brain [20]): 5969 ng·min/mL | AUC (Plasma [21]): 364739 ng·min/mL | AUC (Brain [22]): 8533 ng·min/mL | t1/2 (Plasma [23]): 4.65 h | t1/2 (Brain [24]): 1.87 h | Drug metabolism (Brain [25]): metabolite_detected | Drug metabolism (Plasma [26]): metabolite_detected
SMILES: NS(=O)(=O)c1ccc(N2CCN=C2c2ccc(Cl)c(Cl)c2)cc1
inhibition in vivo at 3.7 mg/kg (Mus musculus): 56%

IC50 [2]: > 10 µM
SMILES: COc1cc(C2=NCCN2c2ccc(S(N)(=O)=O)cc2)ccc1F

inhibition [1]: 6.6% | IC50 [2]: 6.7 µM
SMILES: NS(=O)(=O)c1ccc(N2CCN=C2c2ccc(F)c(F)c2)cc1

inhibition [1]: 1.2% | IC50 [2]: > 10 µM
SMILES: COc1ccc(C2=NCCN2c2ccc(S(C)(=O)=O)cc2)cc1Cl

inhibition [1]: -8% | IC50 [2]: 2.5 µM
SMILES: NS(=O)(=O)c1ccc(N2CCN=C2c2cccc(Cl)c2)cc1
